Screening data from PubChem.
TAAR1 ag – human TAAR1 agonists, primary screen, Fluo-8 calcium fluorescence, CHO RD-HGA16 cells | vehicle wells 0%, saturating PEA agonist 100% | Trace amine-associated receptor 1 (Homo sapiens), Q96RJ0 | activation, % at 3 µM | hit rate 0.99% among 360,000;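 active = activation above the mean activation of all test compounds in the run plus 3 SD, cut at about 38% in these data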
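Signal – calcium-sensitive Fluo-8 signal, excitation 470-495, emission 515-575 nm · System – RD-HGA16 (CHO) cells co-expressing Gα16 and hTAAR1 · Incubation – 17-24 h seeding, 75 min 37 °C dye, 30 min RT · Compound dosing – 3 µM single concentration · Repeats – no replicates (n 1)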
TAAR1 antag – human TAAR1 antagonists, primary screen, Fluo-8 calcium fluorescence, CHO RD-HGA16 cells | hit rate 1.5% among 360,000 | Trace amine-associated receptor 1 (Homo sapiens), Q96RJ0 | AID 624466, 2012 | antagonist | inhibition, % at 3 µM;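 active = inhibition above a per-plate cutoff, the mean inhibition of test compounds on that plate plus 3 SD, cut at about 49% in these data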
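Test system: CHO RD-HGA16 cells bearing hTAAR1 | Reagent: β-PEA, EC80 | Compound dosing: 3 µM, single point | Schedule: Dye loading 75 min at 37 °C, then 30 min room temperature | Signal: Calcium fluorescence with Fluo-8 | Evaluation: Percent inhibition of PEA-evoked calcium signal, max/basal emission ratio | Control set: DMSO-only wells and EC80 β-PEA-stimulated wells | Repeats: Singlicate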
MPTP block – mitochondrial permeability transition pore inhibitors, primary screen, biochemical, isolated mouse mitochondria, absorbance | AID 602449, 2012 | inhibition, % at 10 µM | hit rate 1.4% among 360,000 | Ca2+ swelling absorbance, 30 min;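 active = inhibition of 50% or more, scaled per plate between neutral and stimulator controls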
GPR7 antagonist – GPR7 receptor antagonists, primary screen, cell-based, fluorescence, single concentration. Neuropeptides B/W receptor type 1 (Homo sapiens), P48145. GPR7-expressing cells, fluorescence antagonist assay. inhibition, % at 4.4 µM. hit rate 1.1% among 290,000. AID 1861, 2009; in the data active = inhibition above about 16%, passing the limit was not always enough;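 note: cells stimulated with the agonist NPW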
DAGLB inh – DAGLB lipase inhibitors, primary screen, biochemical, fluorescence, HTS. hit rate 0.059% among 340,000. inhibition, % at 5.17 µM. HEK293T DAGLB membrane lysate, EnzChek fluorogenic substrate. Diacylglycerol lipase-beta (Homo sapiens), Q8NCG7; in the data active = inhibition above about 34%
Target sequence (Q8NCG7 whole entry, looked up): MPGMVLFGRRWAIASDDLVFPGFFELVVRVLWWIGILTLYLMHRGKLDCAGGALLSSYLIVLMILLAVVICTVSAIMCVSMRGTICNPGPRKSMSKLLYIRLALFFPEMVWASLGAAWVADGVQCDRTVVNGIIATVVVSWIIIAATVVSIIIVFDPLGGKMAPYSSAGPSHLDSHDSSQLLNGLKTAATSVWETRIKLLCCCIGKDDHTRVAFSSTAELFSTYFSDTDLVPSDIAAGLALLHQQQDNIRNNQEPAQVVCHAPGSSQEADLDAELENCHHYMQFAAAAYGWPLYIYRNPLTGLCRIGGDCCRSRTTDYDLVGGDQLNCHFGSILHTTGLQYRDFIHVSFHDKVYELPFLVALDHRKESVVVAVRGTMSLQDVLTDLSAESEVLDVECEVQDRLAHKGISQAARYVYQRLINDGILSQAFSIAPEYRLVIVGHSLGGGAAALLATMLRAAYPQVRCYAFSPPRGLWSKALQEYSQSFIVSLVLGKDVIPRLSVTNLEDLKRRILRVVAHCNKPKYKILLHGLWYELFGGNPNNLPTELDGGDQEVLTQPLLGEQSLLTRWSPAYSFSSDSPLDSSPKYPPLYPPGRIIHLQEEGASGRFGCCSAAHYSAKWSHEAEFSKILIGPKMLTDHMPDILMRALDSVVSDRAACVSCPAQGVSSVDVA
Numbers stand for hits; 0 = inactive; - = no result shown. An excerpt weighted towards active compounds, which were near 4% of everything screened.

SMILES	TAAR1 ag	TAAR1 antag	MPTP block	GPR7 antagonist	DAGLB inh
O=C(C1CCN(c2ncnc3c2nc2n3CCCCC2)CC1)N1CCN(c2cccc(Cl)c2)CC1	0	63	0	0	0
c1ccc(COc2ccccc2CNC2CCCC2)cc1	0	0	0	0	0
Cc1ccc2nc(-c3ccc(F)cc3)c(Cc3ccsc3)n2c1	0	0	-	-	-
Cc1ccsc1CN(C)CC(=O)Nc1ccc([N+](=O)[O-])cc1Cl	0	51.5	0	0	0
COC(=O)[C@]12C[C@H](CC(=O)NCc3cccs3)C(=O)N(Cc3ccccc3)C1=C[C@H](C1CCCC1)O[C@@H]2C	0	0	-	-	-
c1ccc(CN(CCN2CCOCC2)Cc2ccccc2)cc1	0	0	0	-	0
CCc1ccc(OCC(=O)Nc2nnc(-c3ccco3)s2)cc1	38.7	0	0	0	0
COc1ccc(C2CC(c3ccccc3)=NN2C(=O)COC(=O)c2cc(S(=O)(=O)N3CCOCC3)ccc2F)cc1 (centres undefined)	0	0	0	21	0
N#Cc1ccc(-c2nc3c4ccccc4ccn3c2Cc2cccc(Cl)c2)cc1	0	0	0	-	-
CCOc1ccc(C(C(=O)NCC2CCCO2)N(C(=O)c2snc(C(N)=O)c2N)c2ccc(F)cc2)cc1 (centres undefined)	0	49	0	0	0
O=C(CN1CCc2ccccc2C1)Nc1cccc(S(=O)(=O)N2CCCC2)c1	37.8	0	0	0	0
Cc1nc(Nc2ccccc2)sc1C(=O)c1ccc(F)cc1	0	0	0	0	0
O=C(c1ccc(N2CCN(C(=O)c3ccc(F)cc3F)CC2)cc1)c1cccc(F)c1	0	62.7	0	0	0
O=C(CCC1CCN(C(=O)CC2=CCCCC2)CC1)NCc1ccc(F)cc1	0	0	0	-	0
O=C(Nc1ccc(Cl)c(Cl)c1)N(CCCN1CCOCC1)Cc1cccnc1	0	0	0	0	0
O=C1c2cccc(OCC(=O)N3CCCc4ccccc43)c2CCN1Cc1ccccc1	0	0	0	22.1	0
COc1cc(C(=S)N2CCCC2)ccc1OS(=O)(=O)c1ccc(NC(C)=O)cc1	0	0	0	0	0
CN1C[C@@H]2[C@@H]3C(=O)N(Cc4ccccc4)C(=O)[C@@H]3[C@](Cc3ccccc3)(C1=O)N2C(=O)c1ccccc1	0	0	0	-	0
O=C(c1ccccc1)N1CCN(c2ccc(Cl)cc2)CC1	0	0	0	19.9	0
O=C(NCc1ccccc1)C(C1CC1)n1c(=O)c(-c2ccco2)nc2ccccc21 (centres undefined)	0	0	0	-	-
O=C(C1CCCN(c2ncnc3c2nc2n3CCCCC2)C1)N1CCN(c2ccc(Cl)cc2)CC1 (centres undefined)	38	77	0	0	0
CC(C)=CCCC1=CC[C@H]2[C@@H](C1)C(C(C)C)=CC(=O)[C@@]2(C)O	0	0	-	-	-
CCCOC1CCCN(C(=O)CCCn2nnnc2CN2CCOCC2)C1 (centres undefined)	0	0	0	0	0
CCN(c1ccc(OCC(=O)OCC(=O)c2c(N)n(C)c(=O)n(C)c2=O)cc1)S(=O)(=O)c1ccccc1	0	0	0	0	0
CCCc1cc(C(=O)Nc2cccc3ccccc23)n(C)n1	0	0	0	0	0
SMILES	TAAR1 ag	TAAR1 antag	MPTP block	GPR7 antagonist	DAGLB inh
CCCCCc1c(C)nc(Nc2ccccc2)[nH]c1=O	38.1	0	0	0	0
CCOC(=O)CN1C(=O)C(CC)Oc2ccc(Cl)cc21 (centres undefined)	0	0	0	0	0
COc1cccc(-c2cnc(C(O)c3ccc(C(C)(C)C)cc3)[nH]2)c1 (centres undefined)	-	-	0	-	-
C[C@H]1CN([C@@H](C)CO)C(=O)CCCn2nncc2CO[C@@H]1CN(C)S(=O)(=O)c1cccs1	0	0	-	-	-
CC(C(=O)Nc1ccc2c(c1)OCO2)c1ccc([N+](=O)[O-])cc1 (centres undefined)	0	0	0	0	0
O=C(CSCc1ccccc1)NNc1c(F)c(F)cc(F)c1F	0	0	0	0	0
c1ccc(C[C@H]2CN=C(Nc3ccccc3)N2CC2CCCCC2)cc1	41.2	0	0	-	0
O=[N+]([O-])c1cc2c(c(CSc3nnc(Nc4ccccc4)s3)c1)OCOC2	0	53	0	0	0
c1ccc2c(CCNc3ncnc4nc[nH]c34)c[nH]c2c1	0	59.0	0	0	0
Cc1cccc(C)c1NC(=O)C1C(c2ccccc2)=Nc2ccccc2N1C(=O)c1cnccn1 (centres undefined)	0	0	0	-	-
O=C(O)c1ccc(N2C(=O)c3ccccc3C2=O)cc1[N+](=O)[O-]	0	0	0	-	0
Oc1ccc(Cl)cc1CNCc1ccc(Cl)cc1	48.8	0	0	-	0
N#Cc1ccccc1S(=O)(=O)N1CCN(c2nc(-c3cccnc3)nc3ccccc23)CC1	0	51.2	0	-	0
COc1ccc(CC(N)c2csc(NC(=O)NCCc3ccccc3)n2)cc1 (centres undefined)	38	0	0	-	-
CC(=O)c1cccc(NC(=S)NC(=O)Cc2ccccc2)c1	0	0	0	0	0
COC(=O)C1=C[C@@H](C(=O)OC)C2C3=C(C(=O)C24CCCCC4)[C@H](C)n2c(=O)n(-c4ccccc4)c(=O)n2[C@@H]3C1 (some centres undefined)	0	51.9	0	-	0
COc1ccc(CN(C(=O)CSc2nnc(-c3c[nH]c4ccccc34)o2)c2ccc(F)cc2)cc1OC	0	81.7	0	0	0
O=C(CCN1C(=O)NC2(CCCC2)C1=O)Nc1ccc(-c2nc3ccccc3s2)cc1	0	67.5	0	-	0
NS(=O)(=O)c1ccc(CCn2c(=S)[nH]c3ccccc3c2=O)cc1	38	61	0	0	0
Cc1[nH]n(-c2ccccc2)c(=O)c1N=Nc1nccs1	41.9	0	0	0	0
C#CCC1c2ccccc2CCN1CC=C (centres undefined)	0	0	-	-	-
O=C(O)C1=CC[C@@H](c2ccc(Cl)cc2)N(S(=O)(=O)c2ccc(Cl)cc2)[C@H]1c1ccc(Br)cc1	0	51.8	0	-	0
CC(=O)NC(c1cccc(F)c1)c1nc(-c2cccs2)cs1 (centres undefined)	0	0	0	-	-
Cc1nn(CCCC(=O)NCCc2ccccc2)c(=O)c2nn(-c3ccccc3)c(C)c12	0	0	0	0	0
O=C(Nc1nc2ccccc2s1)c1ccc2sc([C@H]3C[C@H](O)[C@@H](CO)O3)nc2c1	0	50.5	0	-	-
SMILES	TAAR1 ag	TAAR1 antag	MPTP block	GPR7 antagonist	DAGLB inh
COc1ccc(-c2csc(NC(=O)CSCc3c(C)noc3C)n2)cc1OC	0	0	0	0	0
COc1ccc(C2(c3ccc(OC)cc3)NC(=O)N(CC(=O)NCC(C)c3ccccc3)C2=O)cc1 (centres undefined)	0	57	0	-	0
Cc1ccc(-c2nn(-c3ccccc3)cc2CN(Cc2ccccc2)C(=O)c2ccco2)o1	0	56	0	0	0
COC(=O)c1cc2c(c3c4ccccc4n(S(=O)(=O)c4ccc(C)cc4)c13)C(=O)N(Cc1ccccc1)C2	0	0	-	-	-
CCS(=O)(=O)c1ccc(-c2cccc(NC(=O)COc3ccc(Cl)cc3)c2)nn1	0	49	0	0	0
CN1C[C@@H]2[C@@H]3C(=O)N(Cc4ccccc4)C(=O)[C@@H]3[C@](Cc3ccccc3)(C1=O)N2C(=O)c1ccc(C(C)(C)C)cc1	41.5	0	0	-	0
